Measurements reported in ChEMBL document CHEMBL3351268, “Synthesis, biological evaluation, and molecular modeling of new 3-(cyclopentyloxy)-4-methoxybenzaldehyde O-(2-(2,6-dimethylmorpholino)-2-oxoethyl) Oxime (GEBR-7b) related phosphodiesterase 4D (PDE4D) inhibitors” (J Med Chem, 2014).
Values belong to the molecule of their own block, whether it stands above or below them. The source made the active and inactive calls. No cut-off for these calls is given here.

Legend:
[1] = biological target: T1, 3',5'-cyclic-AMP phosphodiesterase 4B (Homo sapiens, UniProt Q07343); experiment: Inhibition of PDE4B2 (unknown origin) at 10 uM
T1 sequence (Q07343 whole entry, canonical isoform): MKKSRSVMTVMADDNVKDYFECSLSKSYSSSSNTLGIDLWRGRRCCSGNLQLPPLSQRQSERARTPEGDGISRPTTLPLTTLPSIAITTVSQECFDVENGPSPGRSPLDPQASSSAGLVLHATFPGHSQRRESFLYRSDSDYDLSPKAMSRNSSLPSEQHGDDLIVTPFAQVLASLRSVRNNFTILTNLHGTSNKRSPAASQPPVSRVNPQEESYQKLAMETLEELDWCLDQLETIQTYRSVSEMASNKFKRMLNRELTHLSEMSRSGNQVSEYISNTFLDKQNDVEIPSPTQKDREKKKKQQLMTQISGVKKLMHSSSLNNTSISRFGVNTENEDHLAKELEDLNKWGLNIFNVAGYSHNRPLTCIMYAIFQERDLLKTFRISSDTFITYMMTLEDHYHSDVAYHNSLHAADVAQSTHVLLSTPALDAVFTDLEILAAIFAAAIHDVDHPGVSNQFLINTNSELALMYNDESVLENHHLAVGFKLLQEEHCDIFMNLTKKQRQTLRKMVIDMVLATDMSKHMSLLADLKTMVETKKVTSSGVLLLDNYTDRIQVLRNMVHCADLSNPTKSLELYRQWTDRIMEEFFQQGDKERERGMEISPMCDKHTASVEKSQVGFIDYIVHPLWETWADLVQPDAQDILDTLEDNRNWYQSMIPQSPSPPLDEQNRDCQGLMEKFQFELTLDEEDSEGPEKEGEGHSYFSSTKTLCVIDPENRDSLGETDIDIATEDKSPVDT
Summary of the method: (§1)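 Recombinant PDE4 isoform enzyme activity measured with compound at 10 μM, in duplicate; result given as % inhibition relative to control activity. PDE4D3 is recombinant human, expressed in a baculoviral system.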

[2] = biological target: 3',5'-cyclic-AMP phosphodiesterase 4A (Homo sapiens) (UniProt P27815); experiment: Inhibition of PDE4A4 (unknown origin) at 10 uM; summary of the method: as §1
Sequence of 3',5'-cyclic-AMP phosphodiesterase 4A (Homo sapiens) (P27815 whole entry): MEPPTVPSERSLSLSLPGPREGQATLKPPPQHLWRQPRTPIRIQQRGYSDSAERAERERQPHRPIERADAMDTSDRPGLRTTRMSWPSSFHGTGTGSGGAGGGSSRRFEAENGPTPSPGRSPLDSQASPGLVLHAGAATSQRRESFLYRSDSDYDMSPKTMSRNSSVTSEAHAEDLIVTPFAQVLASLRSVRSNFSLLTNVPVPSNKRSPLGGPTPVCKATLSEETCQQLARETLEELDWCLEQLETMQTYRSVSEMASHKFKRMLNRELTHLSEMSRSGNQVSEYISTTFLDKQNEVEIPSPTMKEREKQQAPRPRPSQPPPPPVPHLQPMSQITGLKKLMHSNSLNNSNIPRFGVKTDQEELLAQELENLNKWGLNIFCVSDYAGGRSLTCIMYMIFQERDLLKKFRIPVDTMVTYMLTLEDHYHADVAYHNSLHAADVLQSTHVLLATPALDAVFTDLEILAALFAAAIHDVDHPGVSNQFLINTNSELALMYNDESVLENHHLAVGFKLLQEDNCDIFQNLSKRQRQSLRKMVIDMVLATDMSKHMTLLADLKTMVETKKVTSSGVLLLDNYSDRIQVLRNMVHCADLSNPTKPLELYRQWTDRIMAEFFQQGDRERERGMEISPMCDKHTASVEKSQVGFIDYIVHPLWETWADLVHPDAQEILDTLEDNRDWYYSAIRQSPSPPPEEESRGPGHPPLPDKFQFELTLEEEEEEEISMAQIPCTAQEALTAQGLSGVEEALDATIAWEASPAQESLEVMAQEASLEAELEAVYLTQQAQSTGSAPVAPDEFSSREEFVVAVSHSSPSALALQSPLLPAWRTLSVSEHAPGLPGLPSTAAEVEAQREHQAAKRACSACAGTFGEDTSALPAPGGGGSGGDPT

[3] = Genotoxicity against human HTLA-230 cells assessed as phosphorylation of histone H2AX at 100 uM after 24 hrs by Western blot analysis; assay type: toxicity, cell-based; details: htla-230, 24 h
[4] = biological target: T2, 3',5'-cyclic-AMP phosphodiesterase 4D (Homo sapiens, UniProt Q08499); experiment: Inhibition of PDE4D3 in human HTLA230 cells assessed as accumulation of intracellular cAMP pretreated at 100 uM for 10 min before forskolin addition measured after 20 mins by enzyme immunoassay; assay type: cell-based
T2 sequence (Q08499 whole entry): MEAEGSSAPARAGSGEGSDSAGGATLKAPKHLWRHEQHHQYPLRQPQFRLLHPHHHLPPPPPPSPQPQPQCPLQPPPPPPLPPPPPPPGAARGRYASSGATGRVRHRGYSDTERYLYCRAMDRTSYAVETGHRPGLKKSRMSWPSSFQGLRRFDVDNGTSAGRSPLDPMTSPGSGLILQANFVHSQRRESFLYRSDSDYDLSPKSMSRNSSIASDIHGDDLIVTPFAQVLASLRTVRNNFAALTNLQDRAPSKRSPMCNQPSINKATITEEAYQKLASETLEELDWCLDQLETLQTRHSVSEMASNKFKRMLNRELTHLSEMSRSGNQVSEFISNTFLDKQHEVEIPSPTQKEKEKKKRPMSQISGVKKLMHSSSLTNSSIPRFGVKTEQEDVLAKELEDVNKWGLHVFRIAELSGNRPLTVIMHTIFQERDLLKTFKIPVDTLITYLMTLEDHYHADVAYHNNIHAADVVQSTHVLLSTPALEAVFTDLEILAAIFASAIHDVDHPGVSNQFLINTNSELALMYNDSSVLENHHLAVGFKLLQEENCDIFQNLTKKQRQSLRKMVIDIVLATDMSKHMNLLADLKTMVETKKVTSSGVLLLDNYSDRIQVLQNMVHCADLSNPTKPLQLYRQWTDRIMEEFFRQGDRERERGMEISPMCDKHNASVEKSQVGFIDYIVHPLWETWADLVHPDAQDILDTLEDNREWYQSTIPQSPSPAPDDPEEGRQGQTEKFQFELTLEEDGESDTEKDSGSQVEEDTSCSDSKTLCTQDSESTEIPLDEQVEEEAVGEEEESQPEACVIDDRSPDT
Summary of the method: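 cAMP accumulation in HTLA cells treated 30 min with compound. Where indicated, forskolin was added during the last 20 min to raise basal cAMP. Intracellular cAMP measured by cAMP-specific enzymatic immunoassay.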

[5] = biological target: T2, 3',5'-cyclic-AMP phosphodiesterase 4D; experiment: Inhibition of recombinant human PDE4D3 expressed in baculoviral system
Summary of the method: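 Recombinant PDE4 isoform enzyme (PDE4D3: recombinant human, baculoviral expression) tested at five concentrations over 5 × 10−8–10−4 M, in duplicate. IC50 obtained by nonlinear regression of the inhibition curve with Hill equation fitting.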

[6] = Cytotoxicity against human HTLA-230 cells at 100 uM after 24 hrs by lactate dehydrogenase release assay; assay type: cell-based; details: htla-230, 24 h
Summary of the method: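 HTLA human neuronal cells exposed 24 h to 100 μM test compound; cytotoxicity read as lactate-dehydrogenase release.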

[7] = biological target: T2, 3',5'-cyclic-AMP phosphodiesterase 4D; experiment: Inhibition of PDE4D3 (unknown origin) at 10 uM; summary of the method: as §1
[8] = biological target: T2, 3',5'-cyclic-AMP phosphodiesterase 4D; experiment: Inhibition of recombinant human PDE4D3 expressed in baculoviral system at 10 uM; summary of the method: as §1
[9] = biological target: T2, 3',5'-cyclic-AMP phosphodiesterase 4D; experiment: Inhibition of PDE4D2 (unknown origin) at 10 uM
[10] = biological target: T2, 3',5'-cyclic-AMP phosphodiesterase 4D; experiment: Inhibition of PDE4D1 (unknown origin) at 10 uM
[11] = biological target: T1, 3',5'-cyclic-AMP phosphodiesterase 4B; experiment: Inhibition of PDE4B2 (unknown origin)
Homo sapiens = organism: Homo sapiens; experiment: Selectivity ratio of IC50 PDE4B2 (unknown origin) for to IC50 for ecombinant human PDE4D3 expressed in baculoviral system

SMILES: COc1ccc(CCC(=O)N2CCC(O)CC2)cc1OC1CCCC1
- inhibition [8]: 12%

SMILES: COc1ccc(/C=C/C(=O)N2CC(C)OC(C)C2)cc1OC1CCCC1 (stereo not given)
- inhibition [8]: 16%

SMILES: COc1ccc(C(=O)N2CCC(O)CC2)cc1OC1CCCC1
- inhibition [8]: 20%

SMILES: COc1ccc(/C=N/N2CCOCC2)cc1OC1CCCC1
- inhibition [9]: 62%
- inhibition [1]: 62%
- inhibition [2]: 41%
- inhibition [10]: 75%
- Activity [3]: Non-toxic
- IC50 [11]: 1600 nM
- Ratio IC50 (Homo sapiens): 2.6
- IC50 [5]: 660 nM
- Activity [6]: 0.04%
- inhibition [7]: 83%
- inhibition [8]: 83%

SMILES: COc1ccc(C(=O)N2CCOCC2)cc1OC1CCCC1
- inhibition [8]: 45%

SMILES: COc1ccc(C(=O)NN2CC(C)OC(C)C2)cc1OC1CCCC1 (stereo not given)
- inhibition [8]: 0%

SMILES: COc1cc([C@@H]2c3cc4c(cc3[C@@H](O[C@@H]3O[C@@H]5CO[C@@H](C)O[C@H]5[C@H](O)[C@H]3O)[C@H]3COC(=O)[C@H]23)OCO4)cc(OC)c1O [ETOPOSIDE]
- Activity [3]: Toxic

SMILES: COc1ccc(/C=C/C(=O)N2CCOCC2)cc1OC1CCCC1
- inhibition [8]: 25%

SMILES: COc1ccc(CCC(=O)N2CC(C)OC(C)C2)cc1OC1CCCC1 (stereo not given)
- inhibition [8]: 10%

SMILES: COc1ccc(C(=O)N2CC(C)OC(C)C2)cc1OC1CCCC1 (stereo not given)
- inhibition [9]: 9%
- inhibition [10]: 18%
- inhibition [7]: 31%
- inhibition [8]: 31%

SMILES: COc1ccc(C(=O)NN2CCOCC2)cc1OC1CCCC1
- inhibition [9]: 32%
- inhibition [10]: 49%
- inhibition [7]: 32%
- inhibition [8]: 32%

SMILES: COc1ccc(CCC(=O)N2CCOCC2)cc1OC1CCCC1
- inhibition [8]: 7%

SMILES: COc1ccc(/C=N/N2CC(C)OC(C)C2)cc1OC1CCCC1 (stereo not given)
- inhibition [9]: 53%
- inhibition [1]: 47%
- inhibition [2]: 29%
- inhibition [10]: 68%
- Activity [3]: Non-toxic
- IC50 [5]: 1550 nM
- Activity [6]: 0.01%
- inhibition [7]: 75%
- inhibition [8]: 75%

SMILES: COc1ccc(/C=N/OCC(=O)N2CC(C)OC(C)C2)cc1OC1CCCC1 (stereo not given)
- Activity [3]: Non-toxic
- Activity [6]: 0.14%

More lines, main results first:

- inhibition [1]: 5%
- inhibition [2]: 10%
- inhibition [4]: Active
- IC50 [5]: 1790 nM
- inhibition [7]: 65%
- inhibition [8]: 65%
SMILES: COc1ccc(/C=N/OCC(O)CN2CCC(O)CC2)cc1OC1CCCC1 (stereo not given)
- Activity [3]: Non-toxic
- Activity [6]: 1.2%

- inhibition [1]: 34%
- inhibition [2]: 33%
- IC50 [5]: 1260 nM
- inhibition [7]: 56%
- inhibition [8]: 56%
SMILES: COc1ccc(/C=N/OCC(O)CNN2CCOCC2)cc1OC1CCCC1 (stereo not given)
- Activity [3]: Non-toxic
- Activity [6]: 0.01%

- inhibition [8]: 24%
SMILES: COc1ccc(/C=N/OCCC(=O)N2CC(C)OC(C)C2)cc1OC1CCCC1 (stereo not given)

- inhibition [9]: 74%
- inhibition [1]: 51%
- inhibition [2]: 41%
- inhibition [10]: 65%
- IC50 [11]: 18000 nM
- Ratio IC50 (Homo sapiens): 90
- IC50 [5]: 210 nM
- inhibition [7]: 80%
- inhibition [8]: 80%
SMILES: COc1ccc(/C=N/OCC(O)CNN2CC(C)OC(C)C2)cc1OC1CCCC1 (stereo not given)
- Activity [3]: Non-toxic
- Activity [6]: 0.75%

- inhibition [8]: 12%
SMILES: COc1ccc(/C=N/OCC(CN2CCC(OC(C)=O)CC2)OC(C)=O)cc1OC1CCCC1 (stereo not given)

- inhibition [8]: 22%
SMILES: COc1ccc(/C=C/C(=O)N2CCC(O)CC2)cc1OC1CCCC1

- inhibition [8]: 30%
SMILES: COc1ccc(/C=N/OCC(=O)N2CCC(O)CC2)cc1OC1CCCC1

- inhibition [8]: 49%
SMILES: COc1ccc(/C=N/OCCC(=O)N2CCOCC2)cc1OC1CCCC1
